Assay results from ChEMBL document CHEMBL1123476, “Synthesis of congeners and prodrugs of the benzene maleimide photoadduct mitindomide as potential antitumor agents. 2” (J Med Chem, 1986).
“And” between values parts separate entries of the source, which are not always exact repeats. Equal values may be shown once.

What was measured:
P388 [1] = assay: (§1) Antitumor activity in P-388 lymphocytic leukemia system at 100 mg/kg dose levels per injection.; type: functional, Mus musculus
Outline: (§2)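 P-388 leukemia in vivo, dosed Q01D×09 (one injection daily for 9 days, mg/kg per injection). Activity is %T/C, the median lifetime of treated animals divided by that of controls, ×100. Live animals on day 4 were counted against the total (survivors day 4). Repeat tests were done independently at different times.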

P388 [2] = assay: Compound was tested for antitumor activity in P-388 lymphocytic leukemia system at 25 mg/kg dose levels per injection; type: functional, Mus musculus; outline: as §2
[3] = Solubility was determined; INS= less than 0.1; type: physicochemical
P388 [4] = assay: Antitumor activity in P-388 lymphocytic leukemia system and the difference in body weight was calculated at 200 mg/kg dose levels per injection.; type: functional, Mus musculus
P388 [5] = assay: Antitumor activity in P-388 lymphocytic leukemia system and the difference in body weight calculated at 100 mg/kg dose levels per injection.; type: functional, Mus musculus
P388 [6] = assay: (§3) Antitumor activity in P-388 lymphocytic leukemia system at 50 mg/kg dose levels per injection.; type: functional, Mus musculus; outline: as §2
P388 [7] = assay: as §1; type: functional, Mus musculus; remark: listed apart in the source
Outline: (§4)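 P-388 leukemia in animals, Q01D×09 schedule: dose given daily for 9 days, in mg/kg per injection. Read-outs are survivors on day 4 (live/total animals), body-weight difference test minus control (g), and % T/C (median lifetime of treated ÷ median lifetime of controls × 100). Some compounds were tested in independent runs at different times.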

P388 [8] = assay: Compound was tested for antitumor activity in P-388 lymphocytic leukemia system. at 400 mg/kg dose levels per injection; type: functional, Mus musculus; outline: as §2
P388 [9] = assay: (§5) Antitumor activity in P-388 lymphocytic leukemia system at 200 mg/kg dose levels per injection.; type: functional, Mus musculus; conditions: 200 mg/kg; outline: as §2
P388 [10] = assay: Compound was tested for antitumor activity in P-388 lymphocytic leukemia system and the difference in body weight was calculated at 400 mg/kg dose levels per injection; type: functional, Mus musculus
P388 [11] = assay: Antitumor activity in P-388 lymphocytic leukemia system at 25 mg/kg dose levels per injection.; type: functional, Mus musculus; outline: as §4
P388 [12] = assay: Compound was tested for antitumor activity in P-388 lymphocytic leukemia system at 400 mg/kg dose levels per injection; 5/6; type: functional, Mus musculus; outline: as §4
P388 [13] = assay: Antitumor activity in P-388 lymphocytic leukemia system and the difference in body weight was calculated at 25 mg/kg dose levels per injection.; type: functional, Mus musculus
P388 [14] = assay: Antitumor activity in P-388 lymphocytic leukemia system and the difference in body weight was calculated at 50 mg/kg dose levels per injection.; type: functional, Mus musculus
P388 [15] = assay: as §3; type: functional, Mus musculus; outline: as §4; remark: listed apart in the source
P388 [16] = assay: as §5; type: functional, Mus musculus; outline: as §4
P388 [17] = assay: Antitumor activity in P-388 lymphocytic leukemia system at 25 mg/kg dose levels per injection; type: functional, Mus musculus; outline: as §2
P388 [18] = assay: Compound was tested for antitumor activity in P-388 lymphocytic leukemia system at 200 mg/kg dose levels per injection.; type: functional, organism-based; parameters: dose 200 mg/kg; conditions: Mus musculus; outline: as §2
P388 [19] = assay: Compound was tested for antitumor activity in P-388 lymphocytic leukemia system at 200 mg/kg dose levels per injection; 4/6; type: functional, Mus musculus; outline: as §4
P388 [20] = assay: Compound was tested for antitumor activity in P-388 lymphocytic leukemia system at 100 mg/kg dose levels per injection; Toxic; type: functional, organism-based; parameters: dose 100 mg/kg; conditions: Mus musculus; outline: as §2
P388 [21] = assay: Compound was tested for antitumor activity in P-388 lymphocytic leukemia system at 200 mg/kg dose levels per injection; 2/6; type: functional, Mus musculus; outline: as §4
P388 [22] = assay: Compound was tested for antitumor activity in P-388 lymphocytic leukemia system at 100 mg/kg dose levels per injection; 5/6; type: functional, Mus musculus; outline: as §4
P388 [23] = assay: Compound was tested for antitumor activity in P-388 lymphocytic leukemia system at 200 mg/kg dose levels per injection; 3/6; type: functional, Mus musculus; outline: as §4
P388 [24] = assay: Compound was tested for antitumor activity in P-388 lymphocytic leukemia system at 50 mg/kg dose levels per injection; 6/6; type: functional, Mus musculus; outline: as §4
P388 [25] = assay: Compound was tested for antitumor activity in P-388 lymphocytic leukemia system at 50 mg/kg dose levels per injection;6/6; type: functional, Mus musculus; outline: as §4
[26] = Solubility was determined; type: physicochemical
P388 [27] = assay: Compound was tested for antitumor activity in P-388 lymphocytic leukemia system at 200 mg/kg dose levels per injection; 5/6; type: functional, Mus musculus; outline: as §4
P388 [28] = assay: Compound was tested for antitumor activity in P-388 lymphocytic leukemia system. at 200 mg/kg dose levels per injection; Toxic; type: functional, organism-based; parameters: dose 200 mg/kg; conditions: Mus musculus; outline: as §2
P388 [29] = assay: Compound was tested for antitumor activity in P-388 lymphocytic leukemia system at 60 mg/kg dose levels per injection; 6/6; type: functional, Mus musculus; outline: as §4
P388 [30] = assay: Compound was tested for antitumor activity in P-388 lymphocytic leukemia system and the difference in body weight was calculated at 60 mg/kg dose levels per injection; type: functional, Mus musculus
P388 [31] = assay: Compound was tested for antitumor activity in P-388 lymphocytic leukemia system at 60 mg/kg dose levels per injection; type: functional, Mus musculus; outline: as §2
P388 [32] = assay: Compound was tested for antitumor activity in P-388 lymphocytic leukemia system at 30 mg/kg dose levels per injection; 6/6; type: functional, Mus musculus; outline: as §4
P388 [33] = assay: Compound was tested for antitumor activity in P-388 lymphocytic leukemia system and the difference in body weight was calculated at 166.7 mg/kg dose levels per injection; type: functional, Mus musculus
P388 [34] = assay: Compound was tested for antitumor activity in P-388 lymphocytic leukemia system at 50 mg/kg dose levels per injection; 5/6; type: functional, Mus musculus; outline: as §4
P388 [35] = assay: Compound was tested for antitumor activity in P-388 lymphocytic leukemia system at 166.7 mg/kg dose levels per injection; 3/6; type: functional, Mus musculus; outline: as §4
P388 [36] = assay: Compound was tested for antitumor activity in P-388 lymphocytic leukemia system and the difference in body weight was calculated at 30 mg/kg dose levels per injection; type: functional, Mus musculus
P388 [37] = assay: Compound was tested for antitumor activity in P-388 lymphocytic leukemia system at 30 mg/kg dose levels per injection; type: functional, Mus musculus; outline: as §2
P388 [38] = assay: Compound was tested for antitumor activity in P-388 lymphocytic leukemia system. at 400 mg/kg dose levels per injection; Toxic; type: functional, organism-based; parameters: dose 400 mg/kg; conditions: Mus musculus; outline: as §2
P388 [39] = assay: Compound was tested for antitumor activity in P-388 lymphocytic leukemia system at 400 mg/kg dose levels per injection; 6/6; type: functional, Mus musculus; outline: as §4
P388 [40] = assay: Compound was tested for antitumor activity in P-388 lymphocytic leukemia system. The difference in body weight was calculated at 25 mg/kg dose levels per injection; type: functional, Mus musculus
P388 [41] = assay: Compound was tested for antitumor activity in P-388 lymphocytic leukemia system at 200 mg/kg dose levels per injection; 5/5; type: functional, Mus musculus; outline: as §4
P388 [42] = assay: Compound was tested for antitumor activity in P-388 lymphocytic leukemia system at 100 mg/kg dose levels per injection; 5/5; type: functional, Mus musculus; outline: as §4
P388 [43] = assay: Compound was tested for antitumor activity in P-388 lymphocytic leukemia system at 50 mg/kg dose levels per injection; 5/5; type: functional, Mus musculus; outline: as §4
P388 [44] = assay: Compound was tested for antitumor activity in P-388 lymphocytic leukemia system 25 mg/kg dose levels per injection; type: functional, Mus musculus; outline: as §2
P388 [45] = assay: Compound was tested for antitumor activity in P-388 lymphocytic leukemia system at 400 mg/kg dose levels per injection; 5/5; type: functional, Mus musculus; outline: as §4

Structure (SMILES) | T/C (P388 [1]; 100 mg/kg) | T/C (P388 [2]) | Solubility [3] | Weight difference (P388 [4]; 200 mg/kg) | Weight difference (P388 [5]; 100 mg/kg) | T/C (P388 [6]; 50 mg/kg) | Survivors at day 4 (P388 [7]) | T/C (P388 [9]) | Weight difference (P388 [10]) | Survivors at day 4 (P388 [11]) | Weight difference (P388 [13]) | Weight difference (P388 [14]; 50 mg/kg) | Survivors at day 4 (P388 [15]) | Survivors at day 4 (P388 [16]) | other results
CCN(CC)CN1C(=O)C2C3C=CC(C2C1=O)C1C2C(=O)N(CN(CC)CC)C(=O)C2C31 (stereo not given) | 117% and 116% | 103% | Insoluble | -0.7 g and -0.6 g | -0.8 g and -0.4 g | 111% and 102% | 6 | 139% and 125% | -0.9 g | 6 | 0 g | -1 g and -0.5 g | 6 | 6 | T/C (P388 [8]): 111%; Survivors at day 4 (P388 [12]): 5
O=C(O)CCC(=O)OCN1C(=O)C2C3C=CC(C2C1=O)C1C2C(=O)N(COC(=O)CCC(=O)O)C(=O)C2C31 (stereo not given) | – | – | – | -6.7 g and -6.9 g | -4.4 g and -3.1 g | 115% and 116% | 6 | – | – | 6 | – | – | 6 | – | T/C (P388 [1]): 165%; T/C (P388 [17]; 25 mg/kg): 103% and 107%; T/C (P388 [18]): Toxic; Survivors at day 4 (P388 [19]): 4; T/C (P388 [20]): Toxic; Survivors at day 4 (P388 [21]): 2; Survivors at day 4 (P388 [22]): 5
O=C1C2C3C=CC(C2C(=O)N1CN1CCOCC1)C1C2C(=O)N(CN4CCOCC4)C(=O)C2C31 (stereo not given) | 120% and 174% | – | Insoluble | -6.2 g and -5.9 g | -4.8 g and -3.9 g | 148% and 141% | 6 | – | – | 6 | – | -1.7 g and -1.5 g | 6 | – | T/C (P388 [17]; 25 mg/kg): 120% and 125%; T/C (P388 [18]): Toxic; Survivors at day 4 (P388 [23]): 3; Survivors at day 4 (P388 [19]): 4; Survivors at day 4 (P388 [24]): 6; Weight difference (P388 [13]; 25 mg/kg): -1 g and -0.9 g
O=C1C2C3CCC(C2C(=O)N1CO)C1C2C(=O)N(CO)C(=O)C2C31 (stereo not given) | – | – | – | – | – | – | 6 | – | – | 6 | 0.1 g | – | – | – | T/C (P388 [1]): 205%; T/C (P388 [17]): 102%; Weight difference (P388 [4]): -4.7 g; Survivors at day 4 (P388 [25]): 6; Weight difference (P388 [5]): -3.3 g; T/C (P388 [6]): 145%; Solubility [26]: 1%; Survivors at day 4 (P388 [27]): 5; Weight difference (P388 [14]): -1.8 g; T/C (P388 [28]): Toxic
CN1CCN(CN2C(=O)C3C4C=CC(C3C2=O)C2C3C(=O)N(CN5CCN(C)CC5)C(=O)C3C42)CC1 (stereo not given) | 200% and 211% | 99% | – | – | -3.7 g and -4.9 g | – | 6 | – | – | 6 | -0.6 g | – | – | – | Survivors at day 4 (P388 [29]): 6; Weight difference (P388 [30]): -3.1 g; T/C (P388 [31]): 165%; Survivors at day 4 (P388 [32]): 6; Weight difference (P388 [4]): -9 g; Weight difference (P388 [33]): -5.1 g; T/C (P388 [6]): 106%; Solubility [26]: 1.5%; Survivors at day 4 (P388 [34]): 5; Survivors at day 4 (P388 [35]): 3; Weight difference (P388 [36]): -0.2 g; Survivors at day 4 (P388 [27]): 5; Weight difference (P388 [14]): -1.3 g; T/C (P388 [37]): 116%
O=C1C2C3C=CC(C2C(=O)N1CN1CCSCC1)C1C2C(=O)N(CN4CCSCC4)C(=O)C2C31 (stereo not given) | 148% and 165% | 99% | Insoluble | -5.1 g and -5.2 g | -2.9 g and -2.1 g | 166% and 121% | 6 | 166% and 194% | -5.7 g | 6 | – | -1.4 g and -2.1 g | 6 | 6 | T/C (P388 [38]): Toxic; Survivors at day 4 (P388 [39]): 6; Weight difference (P388 [40]): -1.3 g
CC(=O)OCN1C(=O)C2C3C=CC(C2C1=O)C1C2C(=O)N(COC(C)=O)C(=O)C2C31 (stereo not given) | 118% and 155% | 117% | Insoluble | – | – | 140% and 115% | 6 | 180% and 133% | -2.2 g | 6 | – | -0.4 g and -0.7 g | 6 | 6 | Survivors at day 4 (P388 [41]): 5; Survivors at day 4 (P388 [42]): 5; Survivors at day 4 (P388 [43]): 5; T/C (P388 [8]): 208%; Weight difference (P388 [44]): -0.1 g; Survivors at day 4 (P388 [45]): 5
